For data set [1], the system named is Clostridioides difficile. Kind of data set: Antibacterial activity against Clostridium difficile UK6 by CLSI M11-A7 protocol based method. Type of data set: functional. The essentials: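 C. difficile UK6 MICs followed CLSI media and methods for anaerobe susceptibility testing. MIC was taken as the lowest concentration giving complete growth inhibition. DMSO stocks were used, with final DMSO below 0.5%. Runs were repeated at least three times, in duplicate each time.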

For data set [2], the system named is Staphylococcus aureus. Nature of the data set: Antibacterial activity against methicillin-resistant Staphylococcus aureus ATCC 33591 by CLSI M11-A7 protocol based method. Type of data set: functional. The essentials: (§1)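 Broth MIC by a previously described standard protocol; MIC is the lowest concentration giving complete growth inhibition. Compounds were dosed from DMSO stocks with final DMSO below 0.5%. Each experiment was repeated at least three times in duplicate.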

The subject of data set [3] is Staphylococcus epidermidis. Kind of data set: Antibacterial activity against methicillin resistant Staphylococcus epidermidis RP62A by CLSI M11-A7 protocol based method. Type of data set: functional. The essentials:
as §1

Data set [4] has as its system Enterococcus faecalis. Kind of data set: Antibacterial activity against vancomycin resistant Enterococcus faecalis ATCC 700802 by CLSI M11-A7 protocol based method. Type of data set: functional. The essentials:
as §1

In data set [5] the test system is HepG2. Kind of data set: Cytotoxicity against human HepG2 cells assessed as reduction in cell viability after 24 hrs by MTT assay. Type of data set: cell-based. As to conditions: HepG2, 24 h. The essentials:
(§2)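 Cells were grown in DMEM with 10% FBS and 1% penicillin/streptomycin at 37°C, 5% CO2, then seeded at 10^4 cells/well overnight. They were exposed to 128 to 0.125 µg/ml compound, or 1% DMSO control, for 24 h at 37°C. MTT was added for 4 h, formazan dissolved in DMSO for 15 min, and A540 read. IC50 was relative to control-treated cells, in three replicates.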
Background: Tetrazolium dyes change colour on reduction, which living cells bring about.

Data set [6] deals with Mus musculus. Nature of the data set: Toxicity in C57BL/6 mouse assessed as diarrhea at 50 mg/kg, po bid via gavage for 5 days starting from 4 hrs post challenge measured. Type of data set: organism-based. As to conditions: in vivo. The essentials: (§3)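 Uninfected female 6-week C57BL/6 mice (n=5) received 50 mg/kg by gavage on the infected group's schedule: at 4 h, then twice daily for five days. They were monitored daily for five days for weight change, survival, diarrhea and other disease signs.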

The subject of data set [7] is Clostridioides difficile. Kind of data set: Antibacterial activity against Clostridium difficile UK6 infected in C57BL/6 mouse assessed as decrease in bacterial count in feces at 50 mg/kg, po bid via gavage for 5 days starting from 4 hrs post challenge by serial dilution method relative to control. Also on record: scale not given: the % may be the effect or the level left. Type of data set: functional. The essentials: (§4)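 Female 6-week C57BL/6 mice (n=10 per group) got an antibiotic cocktail in drinking water for 5 days and autoclaved water for 2 days. Clindamycin 10 mg/kg ip followed one day before gavage of 10^6 CFU UK6 spores. Dosing was 50 mg/kg by gavage at 4 h, then twice daily for five days. Feces from days 1, 3 and 5 were ethanol-shocked, serially diluted and plated anaerobically 48 h. Counts are CFU/g, triplicate plates.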

Data set [8] deals with Mus musculus. Kind of data set: Toxicity in C57BL/6 mouse assessed as development of Clostridium difficile infection symptoms at 50 mg/kg, po bid via gavage for 5 days starting from 4 hrs post challenge measured. Type of data set: organism-based. As to conditions: in vivo. The essentials:
as §3

The subject of data set [9] is Clostridioides difficile. Nature of the data set: Antibacterial activity against Clostridium difficile UK6 infected in C57BL/6 mouse assessed as decrease in diarrhea at 50 mg/kg, po bid via gavage for 5 days starting from 4 hrs post challenge measured after 2 days relative to control. The arrangement: scale not given: the % may be the effect or the level left. Type of data set: functional. The essentials: (§5)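 Female 6-week C57BL/6 mice (n=10 per group) were antibiotic-pretreated, given clindamycin, then gavaged with 10^6 CFU UK6 spores. Compound was given at 50 mg/kg by gavage at 4 h post-challenge, then twice daily for five days. Mice were checked daily for five days. Percent diarrhea is mice with diarrhea divided by mice in the group, compared by Pearson chi-square.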

Data set [10] concerns Clostridioides difficile. Nature of the data set: Antibacterial activity against Clostridium difficile UK6 infected in C57BL/6 mouse assessed as decrease in bacterial count in feces at 50 mg/kg, po bid via gavage for 5 days starting from 4 hrs post challenge measured after 5 days by serial dilution method relative to control. Type of data set: functional. Summed up:
as §4

Data set [11] concerns Clostridioides difficile. Kind of data set: Antibacterial activity against Clostridium difficile UK6 infected in C57BL/6 mouse assessed as increase in mouse survival at 50 mg/kg, po bid via gavage for 5 days starting from 4 hrs post challenge measured from day 3 to 5 during compound dosing relative to control. Type of data set: functional. Summed up:
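Female C57BL/6 mice (6 weeks) received a six-antibiotic cocktail in drinking water for 5 days, then autoclaved water for 2 days and clindamycin 10 mg/kg ip on day −1. On day 0 they were challenged by gavage with 10^6 CFU UK6 spores. Compound was given by gavage at 50 mg/kg 4 h post-challenge, then twice daily from day 1 for five days. Survival was monitored daily versus an untreated infected group (n=10 per group).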

Data set [12] is described as follows: Selectivity index, ratio of IC50 for HEK293 cells to MIC for Clostridium difficile UK6. Type of data set: toxicity. As to conditions: human, read-out: Selectivity Index.
Data set [13] in a line: Selectivity index, ratio of IC50 for human HepG2 cells to MIC for Clostridium difficile UK6. Type of data set: toxicity. As to conditions: read-out: Selectivity Index.
Data set [14] relates to Clostridioides difficile. Nature of the data set: Antibacterial activity against Clostridium difficile UK6 infected in C57BL/6 mouse assessed as decrease in diarrhea at 50 mg/kg, po bid via gavage for 5 days starting from 4 hrs post challenge measured daily during compound dosing. Type of data set: functional, organism-based. The essentials:
as §5

Data set [15] concerns HEK-293T. Nature of the data set: Cytotoxicity against HEK293T cells assessed as reduction in cell viability after 24 hrs by MTT assay. Type of data set: cell-based. As to conditions: Homo sapiens. Summed up:
as §2

In brackets after ≈: the same amount, converted by molar mass. Activity calls are given as the source filed them. The calls are words filed in the database; no cut-off is given here. A value given as a limit tells only on which side of the number the result lay.

Usually MIC stands for the lowest concentration found to suppress growth. For `COc1cc2nccc(Nc3ccc(F)c(Cl)c3)c2cc1OCCOc1ccccc1`, the MIC came to 4 µg/mL (≈ 9.11 µM) in data set [1], 3 µg/mL (≈ 6.84 µM) in data set [2], 3 µg/mL (≈ 6.84 µM) in data set [3] and 3 µg/mL (≈ 6.84 µM) in data set [4].

In the case of `COc1cc2nccc(Nc3ccc(C)cc3)c2cc1OCc1ccc(C(F)(F)F)cc1`, the MIC was found to be 4 µg/mL (≈ 9.12 µM) in [1], 3 µg/mL (≈ 6.84 µM) in data set [2], 3 µg/mL (≈ 6.84 µM) in data set [3] and 3 µg/mL (≈ 6.84 µM) in data set [4].

Consider `COc1cc2nccc(Nc3ccc(F)c(Cl)c3)c2cc1OCc1ccccc1C`, for which the minimal inhibitory concentration (MIC) in data set [1] was 8 µg/mL (≈ 18.9 µM); in data set [2], 1.5 µg/mL (≈ 3.55 µM); in [3], 3 µg/mL (≈ 7.09 µM); in data set [4] it was 1.5 µg/mL (≈ 3.55 µM).

Take `CCCCCCCCCC(=O)N[C@@H](Cc1c[nH]c2ccccc12)C(=O)N[C@@H](CC(N)=O)C(=O)N[C@@H](CC(=O)O)C(=O)N[C@@H]1C(=O)NCC(=O)N[C@@H](CCCN)C(=O)N[C@@H](CC(=O)O)C(=O)N[C@H](C)C(=O)N[C@@H](CC(=O)O)C(=O)NCC(=O)N[C@H](CO)C(=O)N[C@@H]([C@H](C)CC(=O)O)C(=O)N[C@@H](CC(=O)c2ccccc2N)C(=O)O[C@@H]1C` [DAPTOMYCIN]: the MIC in data set [2] is 0.5 µg/mL (≈ 0.309 µM); in data set [3] it was 0.5 µg/mL (≈ 0.309 µM); in data set [4], 1 µg/mL (≈ 0.617 µM).

The term IC50 denotes the concentration that inhibits the measured activity by half. For `COc1cc2nccc(Nc3ccc(F)c(Cl)c3)c2cc1OCc1ccc(C(C)C)cc1`, the IC50 turned out to be 148 µM in data set [5] and 146 µM in data set [15]. Moreover, the Activity result in [6] is reported as “Non-Toxic”; in data set [7] it was >80%; in [8] it was “Non-Toxic”; in [9] it was 32%; in data set [11] it was 20%. Moreover, the MIC in data set [1] was found to be 1 µg/mL (≈ 2.22 µM); in [2] it was 1.5 µg/mL (≈ 3.33 µM); in [3], 6 µg/mL (≈ 13.3 µM); in data set [4] it was 3 µg/mL (≈ 6.65 µM). Further, the “fold change (FC)” value in data set [10] came out at 14. Further, the selectivity ratio in data set [12] and in [13] was > 60 in each case. In addition, the outcome in data set [14] was Active.

Regarding `CN[C@H](CC(C)C)C(=O)N[C@H]1C(=O)N[C@@H](CC(N)=O)C(=O)N[C@H]2C(=O)N[C@H]3C(=O)N[C@H](C(=O)N[C@H](C(=O)O)c4cc(O)cc(O)c4-c4cc3ccc4O)[C@H](O)c3ccc(c(Cl)c3)Oc3cc2cc(c3O[C@@H]2O[C@H](CO)[C@@H](O)[C@H](O)[C@H]2O[C@H]2C[C@](C)(N)[C@H](O)[C@H](C)O2)Oc2ccc(cc2Cl)[C@H]1O` [VANCOMYCIN], the lowest concentration to inhibit growth in data set [1] (MIC) was 0.5 µg/mL (≈ 0.345 µM).

Take `COc1cc2nccc(Nc3ccc(C)cc3)c2cc1OCc1ccc(C)cc1`: the MIC in data set [1] was > 16 µg/mL; in [2], 12 µg/mL (≈ 31.2 µM).

Take `COc1cc2nccc(Nc3ccc(F)c(Cl)c3)c2cc1OCc1ccc(C(F)(F)F)cc1`: the MIC in data set [1] was 4 µg/mL (≈ 8.39 µM); in data set [2] it was 1.5 µg/mL (≈ 3.15 µM); in [3], 3 µg/mL (≈ 6.29 µM); in [4], 1.5 µg/mL (≈ 3.15 µM).

Consider `COc1cc2nccc(Nc3ccc(C(F)(F)F)cc3)c2cc1OCc1ccc(C(F)(F)F)cc1`, for which the IC50 came to 70.7 µM in data set [5] and 58.1 µM in [15]. Besides, the minimum inhibitory concentration (MIC) in [1] is 2 µg/mL (≈ 4.06 µM); in data set [2], 0.75 µg/mL (≈ 1.52 µM); in [3], 3 µg/mL (≈ 6.09 µM); in data set [4] it was 0.75 µg/mL (≈ 1.52 µM). For the same molecule, the selectivity ratio in data set [12] and in [13] was 15 throughout.

`COc1cc2nccc(Nc3cccc(C(F)(F)F)c3)c2cc1OCc1ccc(C(F)(F)F)cc1`: the MIC in [1] came to 4 µg/mL (≈ 8.12 µM); in data set [2], 3 µg/mL (≈ 6.09 µM); in [3] it was 6 µg/mL (≈ 12.2 µM); in data set [4], 3 µg/mL (≈ 6.09 µM).

Source of the values: ChEMBL document CHEMBL4118238, “Facilely accessible quinoline derivatives as potent antibacterial agents” (Bioorg Med Chem, 2018).
